Assay results taken from the EternaBench riboswitch data.

System: MS2 coat protein
Test: apparent Kd, MS2 coat protein; higher = weaker binding; RNA-MaP array; FMN 200 µM where present
Procedure, shortened: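 Designs were transcribed by stalled E. coli RNA polymerase on Illumina sequencing-chip clusters. They were titrated with SNAP-549-labelled MS2 coat protein from 0.7 or 1.5 nM, doubling to 3 µM, without and then with constant ligand. Buffer: 100 mM Tris-HCl pH 7.5, 80 mM KCl, 4 mM MgCl2, BSA, DTT, yeast tRNA, Tween-20. Green signal was normalised to red-channel RNA signal and control-cluster median Fmax. Apparent Kd is the median of filtered per-cluster binding-curve fits.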

[1] = designed as: OFF switch for flavin mononucleotide, no ligand
[2] = ligand present: flavin mononucleotide, designed as: OFF switch for flavin mononucleotide
[3] = designed as: ON switch for flavin mononucleotide, no ligand
[4] = ligand present: flavin mononucleotide, designed as: ON switch for flavin mononucleotide

| Sequence | apparent Kd [1] | apparent Kd [2] | apparent Kd [3] | apparent Kd [4] |
| --- | --- | --- | --- | --- |
| GCUCUGCGAGGAUAUACAUGAGGAUCACCCAUGUGCGAGUUACUUGUGAGGUCGGUUGGUAGAAGGCGCGGAGG | 106 nM | 89.8 nM |  |  |
| GCUGACGAUGUAGGAUAUCUCGACGAUAAGUCGAGAGAAGGACAUGAGGAUCACCCAUGUACUCUAACGUCAGCGAGGAAACUC | 17.2 nM | 18.5 nM |  |  |
| GCUGCAAAGUAAGGAUAUGCCUAGGAAACCUAGGCAGAAGGUACAUGAGGAUCACCCAUGUUAACGCAAAGCGAAUAAAGCAGC | 18.1 nM | 24.1 nM |  |  |
| GCUGGGUCAGGAUAUACAAGAUCGAAAGAUCAAAGAUUCGUACAUGAGGAUCACCCAUGUAGAAGGGACUGGGC | 23.4 nM | 31.7 nM |  |  |
| GCUGUCGCAUGAGGAUAUGGACAGCUUUGCUGUCCAGAAGGCAUGUCGAUAGACAUGAGGAUCACCCAUGUAGUAAAGACAGCA |  |  | 588 nM | 64.6 nM |
| GCUUCACAUGAGGAUCACCCAUGUCUUCGGAGUCGAGGAUAUGGUCACUGUAAACAGUGGCCAGAAGGCGAGGAGC |  |  | 54.1 nM | 35 nM |
| GCUUGUGAAGGAUAUACUGGCGACAUGCGCUCGACACGCGCACAUGAGGAUCACCCAUGUAGAAGGUCAAACAU | 20.9 nM | 21.3 nM |  |  |
| GCUUUCGCAUGAGGAUAUGCUCGAGUUUAGAGAGCAGAAGGCAUGUCAUAAGACAUGAGGAUCACCCAUGUAGUUAAAAUUGCA |  |  | 164 nM | 10.7 nM |
| GGAAAACAUGAGGAUCACCCAUGUAAGGAUAUGCAAAAGGAUAUAGAAGGAAAAAAAAGCAGAAGGUACAAAGG | 39.9 nM | 74.8 nM |  |  |
| GGAAAACAUGAGGAUCACCCAUGUGAGGAUAUCGAUGUCCAAAAAGAAGUGCGGGACUCGAGAAGGCACUUGGA | 52.7 nM | 37.5 nM |  |  |
| GGAAAACAUGAGGAUCACCCAUGUGAGGAUAUCGAUGUCCAGGGCCUGGUGCGGGACUCGAGAAGGCACUGGGA | 62.9 nM | 126 nM |  |  |
| GGAAAGCAAGGAUAUGCAAACAAACAAACAAACAAAAGGGAACAUGAGGAUCACCCAUGUAGAAGGUGCAAACA | 40.8 nM | 32.5 nM |  |  |
| GGAAAUCAUGUAGGAUAUGCAUGGCGAAGCUACGCAGAAGGACAUGAGGAUCACCCAUGUUAUAGCGUCCGAGAAAGGAUGCAA | 111 nM | 167 nM |  |  |
| GGAAGACAAAGUCUUCCAAUUCGAACAUGAGGAUCACCCAUGUAGGAUAUGCUACUCAAAGAGUAGCAGAAGGACAUGUGCUUU | 37.3 nM | 164 nM |  |  |
| GGAAGACAUGAGGAUCACCCAUGUGGGAUUAUGGGAGGAUAUACAAAGACGAGAGUCAGAGUAGAAGGCCUAGGAU |  |  | 84.3 nM | 33.9 nM |
| GGACAGUCAGGAUAUACAUGAGGAUCACCCAUGUUGAGAUGUGAAAGGGCGGGAGUAGGUAGAAGGGACGAGAG | 31.3 nM | 27.5 nM |  |  |
| GGACAUGUCGUCUACAUGAGGAUCACCCAUGUCGAUAGACAUGAGGAUAUCGAUACAAAUUGUAUCGAGAAGGCAUGCAUGUCC |  |  | 44.9 nM | 23 nM |
| GGACAUGUCGUUUACAUGAGGAUCACCCAUGUCGAUAGACAUGAGGAUAUCGAUACAAAUUGUAUCGAGAAGGCAUGCAUGUCC |  |  | 91.2 nM | 23.5 nM |
| GGACAUUUACAGAAGGGCAAGCUCGAAAGAGGAGAAAGAGAACGAGCUUGCAGGAUAUGUUGAACAUGAGGAUCACCCAUGUCU |  |  | 9.75 nM | 7.69 nM |
| GGACAUUUACAGAAGGGCAAGUUAGAUAGUGAAUAUUUAGAUCUGACUUGCAGGAUAUGUUGAACAUGAGGAUCACCCAUGUCC |  |  | 13.7 nM | 10.8 nM |
| GGACCGCGCAGAGUUGGCGGUCGGCAGGAUAUGACAUGAGGAUCACCCAUGUGAACUCCAUUGGGUCAGAAGGGCCACGACACA | 22.4 nM | 107 nM |  |  |

| Sequence | apparent Kd [1] | apparent Kd [2] | apparent Kd [3] | apparent Kd [4] |
| --- | --- | --- | --- | --- |
| GGACCGUGCAGAGUUCGCGGUCGGCAGGAUAUGACAUGAGGAUCACCCAUGUGAACUCCAUUGGGUCAGAAGGGCCACGACACA | 19.8 nM | 78 nM |  |  |
| GGACGACACAUCUACAUGAGGAUCACCCAUGUCGAAAGACAUGAGGAUAUGCAUCCUAAUUGGAUGCAGAAGGCAUGGUCGUCC |  |  | 1210 nM | 70.3 nM |
| GGACGCUAAGGAUAUACAUGAGGAUCACCCAUGUAGCCCGAAAGGGCGCGUUCCUUCUGUAGAAGGUGGCUAAA | 17 nM | 25.4 nM |  |  |
| GGACGUCACAUCUACAUGAGGAUCACCCAUGUCAAAAGACAUGAGGAUAUGCUUCCUAAUUGGAAGCAGAAGGCAUGGACGUCC |  |  | 1210 nM | 67.5 nM |
| GGACGUCACAUGAACAUGAGGAUCACCCAUGUAAAUUCUCAUGAGGAUAUGGUUCCUAAUUGGAACCAGAAGGCGUGGACGUCC |  |  | 957 nM | 430 nM |
| GGACGUCACAUUAACAUGAGGAUCACCCAUGUCUCUUGACAUGAGGAUAUGGAUCCUAAUUGGAUCCAGAAGGCAUGGACGUCC |  |  | 1220 nM | 97.2 nM |
| GGACGUCAGAUUAACAUGAGGAUCACCCAUGUCUUUUGACAUGAGGAUAUGCAACCUAAUUGGUUGCAGAAGGCAUGGACGUCC |  |  | 917 nM | 85.2 nM |
| GGACGUCAGAUUAACAUGAGGAUCACCCAUGUCUUUUGACAUGAGGAUAUGCAACGUAAUUCGUUGCAGAAGGCAUGGACGUCC |  |  | 1010 nM | 89.8 nM |
| GGACGUCCCAUUAACAUGAGGAUCACCCAUGUCAAAAGACAUGAGGAUAUGCUACCUAAUUGGUAGCAGAAGGCAUGGACGUCC |  |  | 878 nM | 85.4 nM |
| GGACGUCGGAUAAACAUGAGGAUCACCCAUGUAACUAGACAUGAGGAUAUGGAUUCUAAUUGGAUCCAGAAGGUAUCGACGUCC |  |  | 193 nM | 211 nM |
| GGACGUCUCAUUAACAUGAGGAUCACCCAUGUCGAAAGACAUGAGGAUAUGGAUCCUAAUUGGAUCCAGAAGGCAUGGACGUCC |  |  | 98 nM | 582 nM |
| GGACGUCUCAUUUACAUGAGGAUCACCCAUGUCGAUAGACAUGAGGAUAUGGAUCCGAAUCGGAUCCAGAAGGCAUGGACGUCC |  |  | 1130 nM | 63.4 nM |
| GGACGUGUCGUUUACAUGAGGAUCACCCAUGUCGAUAGACAUGAGGAUAUGGAUCCGAAUCGGAUCCAGAAGGCAUGCACGUCC |  |  | 260 nM | 26.8 nM |
| GGAGAACAUGAGGAUCACCCAUGUGGAUGGGCGCUAGGAUAUGCGAGAGGGUGAAGAGAAGCAGAAGGAGUGGAUA |  |  | 141 nM | 142 nM |
| GGAGACCUCACAGGAUAUGCUGGACUUUGUCCAGCAGAAGGGUGAAACAUGAGGAUCACCCAUGUAAUGGUCUCCAAAUUUAAU |  |  | 1030 nM | 55.6 nM |
| GGAGACCUCGCAGGAUAUGCUGGACUUUGUCCAGCAGAAGGGUGAAAACAUGAGGAUCACCCAUGUAUGGUCUCCAAAUUUAAU |  |  | 1060 nM | 54.3 nM |
| GGAGAGCAAGGAUAUACAUGAGGAUCACCCAUGUACGGUCAUUUGGGCAUGUCUGUAAGUAGAAGGUGUUUUGG | 45.2 nM | 58.5 nM |  |  |
| GGAGCAGGGUGAGGAUAUGUAAAAUUCGAAAGGACAGAAGGCACUUAACCAACAUGAGGAUCACCCAUGUAGGCGACGGCACCA |  |  | 30 nM | 21.8 nM |
| GGAGCCGGCACCGAGGAUAUUCAUAUUAAAACAUGAGGAUCACCCAUGUGGGCCAGAAGGCCUUGGGAGAAGGCGGAUCGGCUCG |  |  | 305 nM | 30 nM |
| GGAGCCGGCCUAGGAUAUUUCAUAAUAUUACAUGAGGAUCACCCAUGUAGGCCAGAAGGCCUUGGGAAGAAGGAGGUCGGCUCC |  |  | 42.6 nM | 15.9 nM |
